Data from ChEMBL document CHEMBL4811311, “Ferulic acid amide derivatives with varying inhibition of amyloid-β oligomerization and fibrillization” (Bioorg Med Chem, 2021).

How the values were obtained:
[1] = target: T1, Amyloid-beta precursor protein (Homo sapiens, UniProt P05067); test: Inhibition of human biotinylated amyloid beta (1 to 42) oligomerization assessed as decrease in oligomer abundance measured after 1 hr by ELISA
[2] = target: T1, Amyloid-beta precursor protein; test: Inhibition of human amyloid beta (1 to 40) fibrillization at 100 uM measured every 15 mins for 100 hrs by Thioflavin-T fluorescence assay relative to control
Procedure, shortened: (§1)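 Aβ40 monomerized in HFIP (1 mg/mL), dried under argon, diluted to 20 μM final in 20 mM Tris, 8 μM ThT, 0.3 M NaCl, pH 7.4. Compounds added in DMSO, triplicate; DMSO-only control taken as 100% aggregation. ThT fluorescence (ex 450/em 482 nm) read every 15 min for ~100 h; percent inhibition versus control, averaged over three independent samples.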

[3] = target: T1, Amyloid-beta precursor protein; test: Inhibition of human amyloid beta (1 to 40) fibrillization at 20 uM measured every 15 mins for 100 hrs by Thioflavin-T fluorescence assay relative to control; procedure, shortened: as §1

T1 sequence (P05067 whole entry): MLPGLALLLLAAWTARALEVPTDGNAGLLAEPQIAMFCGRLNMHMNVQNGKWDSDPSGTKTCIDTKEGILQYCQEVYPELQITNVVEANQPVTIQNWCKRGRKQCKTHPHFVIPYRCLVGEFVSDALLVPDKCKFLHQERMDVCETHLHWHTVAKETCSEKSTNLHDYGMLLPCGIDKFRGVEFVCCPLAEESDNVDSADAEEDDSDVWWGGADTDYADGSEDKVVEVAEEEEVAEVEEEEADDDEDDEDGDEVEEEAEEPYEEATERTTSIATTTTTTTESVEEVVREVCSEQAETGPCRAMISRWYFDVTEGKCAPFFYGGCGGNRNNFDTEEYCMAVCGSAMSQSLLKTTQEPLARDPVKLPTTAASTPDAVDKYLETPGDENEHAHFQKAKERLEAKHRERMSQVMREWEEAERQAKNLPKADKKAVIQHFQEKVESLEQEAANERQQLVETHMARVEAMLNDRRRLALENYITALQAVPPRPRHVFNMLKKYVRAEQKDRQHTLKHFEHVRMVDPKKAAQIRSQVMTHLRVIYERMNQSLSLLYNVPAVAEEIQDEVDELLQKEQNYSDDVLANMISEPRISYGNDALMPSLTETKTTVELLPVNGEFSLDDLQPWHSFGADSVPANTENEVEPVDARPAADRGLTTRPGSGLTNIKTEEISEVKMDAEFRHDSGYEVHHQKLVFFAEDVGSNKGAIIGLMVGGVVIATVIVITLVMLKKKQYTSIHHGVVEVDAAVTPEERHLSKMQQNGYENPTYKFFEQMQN

Row | IC50 ([1]; read-out: IC50) [µM] | inhibition [2] [%] | IC50 [1] | inhibition [3] [%] | Structure (SMILES)
1 | 8.59 |  |  |  | COc1cc(/C=C/C(=O)N2CCC[C@H]2C(=O)NCCOc2ccccc2)ccc1OCc1ccccc1
2 | 3.61 |  |  |  | COc1cc(/C=C/C(=O)N2CC(C(=O)NCc3ccco3)C2)ccc1OCc1ccccc1
3 | 34.9 | 6.49 |  |  | CCN(CC)C(=O)CCc1ccc(OCc2ccccc2)c(OC)c1
4 | 18.7 |  |  |  | COc1cc(/C=C/C(=O)N2CCC[C@H]2C(=O)NCc2ccccc2)ccc1OCc1ccccc1
5 |  |  | Not Active |  | CCCN(CCC)C(=O)/C=C/c1ccc(OCCCOc2ccccc2)c(OC)c1
6 | 24.6 | 0 |  |  | COc1cc(/C=C/C(=O)N(C)C)ccc1OCc1ccccc1
7 | 12.4 | 17 |  | 9.35 | CCCN(CCC)C(=O)/C=C/c1ccc(OCc2ccccc2)c(OC)c1
8 | 27.9 | 13.4 |  | 7.28 | COc1cc(/C=C/C(=O)N2CCCCC2)ccc1OCc1ccccc1
9 | 1.8 | 20.6 |  | 5.5 | COc1cc(/C=C/C(=O)N2CC(C(=O)NCCOc3ccccc3)C2)ccc1OCc1ccccc1
10 | 98.8 |  |  |  | CCCN(CCC)C(=O)/C=C/c1ccc(O)c(OC)c1
11 |  |  | Not Active |  | COc1cc(/C=C/c2cnco2)ccc1OCc1ccccc1
12 | 65.1 |  |  |  | COc1cc(/C=C/C(=O)N2CCCC2)ccc1OCc1ccccc1
13 |  |  | Not Active |  | CCN(CC)C(=O)/C=C/c1ccc(OCc2cscn2)c(OC)c1
14 | 17.1 |  |  |  | COc1cc(/C=C/C(=O)N2CCC[C@H]2C(=O)N2CCCCC2)ccc1OCc1ccccc1
15 | 21.8 |  |  |  | COc1cc(/C=C/C(=O)N2CC(C(=O)N3CC(F)(F)C3)C2)ccc1OCc1ccccc1
16 | 3.13 | 48.2 |  | 14.8 | COc1cc(/C=C/C(=O)N2CC(C(=O)NCc3ccccc3)C2)ccc1OCc1ccccc1
17 | 78.1 |  |  |  | COc1cc(/C=C/C(=O)N2CCOCC2)ccc1OCc1ccccc1
18 |  |  | Not Active |  | COc1cc(/C=C/C(=O)NCc2ccco2)ccc1OCc1ccccc1
19 |  | 27.5 | Not Active | 2.21 | COc1cc(-c2cncn2Cc2ccccc2)ccc1OCc1ccccc1
20 | 45.3 |  |  |  | CCCN(CCC)C(=O)/C=C/c1ccc(OC)c(OC)c1
21 | 9.91 | 0 |  |  | COc1cc(-c2cncn2CCC(=O)NCCc2ccccc2)ccc1OCc1ccccc1
22 | 7.76 | 13.8 |  | 5.98 | COc1cc(-c2cncn2CCC(=O)NCCOc2ccccc2)ccc1OCc1ccccc1
23 | 8.17 |  |  |  | COc1cc(/C=C/C(=O)NCCC(=O)N2CCCCC2)ccc1OCc1ccccc1
24 | 81.6 |  |  |  | COc1cc(/C=C/C(=O)NCCC(=O)NCc2ccccc2)ccc1OCc1ccccc1
25 | 205 |  |  |  | CCN(CC)C(=O)/C=C/c1ccc(O)c(OC)c1
26 |  |  | Not Active |  | CCN(CC)C(=O)/C=C/c1ccc(OCc2cccnc2)c(OC)c1
27 |  |  | Not Active |  | COc1cc(/C=C/C(=O)N2CCN(c3ccccc3)CC2)ccc1OCc1ccccc1

Row | IC50 ([1]; read-out: IC50) [µM] | inhibition [2] [%] | IC50 [1] | inhibition [3] [%] | Structure (SMILES)
28 | 10.6 | 3.62 |  | 1.95 | CCN(CC)C(=O)/C=C/c1ccc(OS(=O)(=O)c2ccc(C)cc2)c(OC)c1
29 |  |  | Not Active |  | COc1cc(/C=C/C(=O)NCc2ccccc2)ccc1OCc1ccccc1
30 | 16.8 |  |  |  | COc1cc(/C=C/C(=O)N2CCC[C@@H]2C(=O)NCCOc2ccccc2)ccc1OCc1ccccc1
31 | 4.78 |  |  |  | COc1ccc(CNC(=O)C2CN(C(=O)/C=C/c3ccc(OCc4ccccc4)c(OC)c3)C2)cc1
32 | 98.5 | 0 |  |  | COc1cc(/C=C/C(=O)Nc2nnn[nH]2)ccc1OCc1ccccc1
33 | 17.8 |  |  |  | COc1cc(/C=C/C(=O)N2CCC[C@@H]2C(=O)NCc2ccccc2)ccc1OCc1ccccc1
34 | 10.6 | 22.3 |  | 0.29 | COc1cc(/C=C/CN2CCCCC2)ccc1OCc1ccccc1
35 |  | 9.56 | Not Active |  | COc1cc(/C=C/c2nnn[nH]2)ccc1OCc1ccccc1
36 | 35.7 |  |  |  | COc1cc(/C=C/C(=O)N2CC(C(=O)N3CCOCC3)C2)ccc1OCc1ccccc1
37 | 3.65 |  |  |  | COc1cc(/C=C/C(=O)N2CC(C(=O)NCc3ccc(F)cc3)C2)ccc1OCc1ccccc1
38 |  |  | Not Active |  | CCN(CC)C(=S)/C=C/c1ccc(OCc2ccccc2)c(OC)c1
39 | 39.3 | 0 |  |  | CCN(CC)C(=O)/C=C/c1ccc(OCc2ccccc2)c(OC)c1
40 |  |  | Not Active |  | CCCN(CCC)C(=O)/C=C/c1ccc(OCc2cc(OC)cc(OC)c2)c(OC)c1
41 | 10.6 |  |  |  | COc1cc(/C=C/C(=O)N2CC(C(=O)N3CCCCC3)C2)ccc1OCc1ccccc1
42 | 17.9 |  |  |  | COc1cc(/C=C/C(=O)NCCC(=O)NCCOc2ccccc2)ccc1OCc1ccccc1
43 |  |  | Not Active |  | COc1cc(/C=C/C(=O)NCCOc2ccccc2)ccc1OCc1ccccc1
44 | 18.7 | 13.3 |  | 0 | COc1cc([C@H]2C[C@@H]2C(=O)N2CCCCC2)ccc1OCc1ccccc1
45 | 19.2 |  |  |  | COc1ccc(CNC(=O)[C@@H]2CCCN2C(=O)/C=C/c2ccc(OCc3ccccc3)c(OC)c2)cc1
46 | 226 | 36.8 |  | 9.75 | COc1cc(/C=C/C(=O)O)ccc1O [FERULATE]
47 | 54.2 |  |  |  | COc1ccc(CNC(=O)CCNC(=O)/C=C/c2ccc(OCc3ccccc3)c(OC)c2)cc1
48 |  | 44.1 | Not Active | 0 | COc1cc(/C=C/C(O)C(F)(F)F)ccc1OCc1ccccc1 (stereo not given)
49 | 119 | 91.9 |  | 73.1 | CCN(CC)C(=O)/C=C/c1ccc(O)c(O)c1
50 | 107 |  |  |  | COc1cc(/C=C/C(=O)N2CC(F)(F)C2)ccc1OCc1ccccc1
51 |  |  | Not Active |  | CCCN(CCC)C(=O)/C=C/c1ccc(OCc2cc(F)cc(F)c2)c(OC)c1
52 | 45.8 | 8.81 |  |  | COc1cc([C@H]2C[C@@H]2C(=O)N(C)C)ccc1OCc1ccccc1
53 | 12.8 |  |  |  | CCN(CC)C(=O)C1CN(C(=O)/C=C/c2ccc(OCc3ccccc3)c(OC)c2)C1
54 | 79.9 |  |  |  | COc1cc(/C=C/C(=O)N(C)OC)ccc1OCc1ccccc1
